In ChEMBL document CHEMBL2034843, “3α-Hydroxymasticadienonic acid as an antiproliferative agent that impairs mitochondrial functions” (J Nat Prod, 2012):
Calls of active or inactive are those of the source. The calls are words filed in the database; no cut-off is given here.

Legend:
Type in all cases: functional
[1] = species: Rattus norvegicus; experiment: Induction of mitochondrial bioenergetics dysfunction in rat liver mitochondria assessed as decrease in respiratory control index at 25 uM by using clark electrode
Procedure, shortened: (§1)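 Isolated rat liver mitochondria (1 mg protein/mL), 20 °C, sucrose/HEPES pH 7.4 medium with 5 mM succinate plus 1.25 μM rotenone and 1 mM phosphate. O2 uptake followed with a Clark electrode; 300 μM ADP added to start state 3. RCI = V3/V4 (state 3 over state 4 rate). Five experiments.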

[2] = species: Rattus norvegicus; experiment: Induction of mitochondrial bioenergetics dysfunction in rat liver mitochondria assessed as decrease in respiratory control index at 50 uM by using clark electrode; procedure, shortened: as §1
[3] = species: Rattus norvegicus; experiment: Induction of mitochondrial bioenergetics dysfunction in ADP-stimulated rat liver mitochondria assessed as decrease in oxygen consumption at 10 to 50 uM by using clark electrode; procedure, shortened: as §1
[4] = species: Rattus norvegicus; experiment: Induction of mitochondrial dysfunction in rat liver mitochondria assessed as increase in colloid-osmotic swelling at 10 uM by spectrophotometric analysis in presence of 50 uM Ca2+
Procedure, shortened: (§2)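 Absorbance change at 540 nm of rat liver mitochondrial suspensions (1 mg protein/mL, 20 °C, succinate/rotenone energized, 250 mM sucrose, 10 mM HEPES pH 7.4, 1 mM phosphate); a fall in absorbance taken as swelling. Ca2+ at 50, 70 or 90 μM as specified, or omitted. Runs repeated at least four times.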

[5] = species: Rattus norvegicus; experiment: Induction of mitochondrial dysfunction in rat liver mitochondria assessed as increase in colloid-osmotic swelling at 100 uM by spectrophotometric analysis in presence of 50 uM Ca2+; procedure, shortened: as §2
[6] = species: Rattus norvegicus; experiment: Hepatoprotective activity in rat liver assessed as inhibition of colloid-osmotic mitochondrial swelling at 100 uM by spectrophotometric analysis in presence of 90 uM Ca2+; conditions: Mitochondria; procedure, shortened: as §2
[7] = species: Rattus norvegicus; experiment: Induction of mitochondrial dysfunction in rat liver mitochondria assessed as increase in colloid-osmotic swelling at 10 to 100 uM by spectrophotometric analysis; procedure, shortened: as §2
[8] = species: Rattus norvegicus; experiment: Induction of mitochondrial dysfunction in rat liver mitochondria assessed as decrease in membrane potential at 1 uM by spectrophotometric analysis in presence of 50 uM Ca2+; conditions: in the assay text read “TPP+-selective electrode” for “spectrophotometric analysis”, TDE = time-dependent effect
Procedure, shortened: (§3)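 Membrane potential (ΔΨ) derived from TPP+ distribution across the inner membrane, measured with a TPP+-selective electrode. Ca2+ 50 μM where indicated; cyclosporin A 1 μM where indicated.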

[9] = species: Rattus norvegicus; experiment: Induction of mitochondrial dysfunction in rat liver mitochondria assessed as decrease in membrane potential at 5 uM by spectrophotometric analysis in presence of 50 uM Ca2+; conditions: TDE = time-dependent effect; procedure, shortened: as §3
[10] = species: Rattus norvegicus; experiment: Induction of mitochondrial dysfunction in rat liver mitochondria assessed as decrease in membrane potential at 10 uM by spectrophotometric analysis in presence of 50 uM Ca2+; conditions: TDE = time-dependent effect; procedure, shortened: as §3
[11] = species: Rattus norvegicus; experiment: Hepatoprotective activity in rat liver assessed as increase in mitochondrial membrane potential at 100 uM by spectrophotometric analysis in presence of 50 uM Ca2+; conditions: Mitochondria; procedure, shortened: as §3
[12] = species: Rattus norvegicus; experiment: Induction of mitochondrial dysfunction in rat liver mitochondria assessed as change in membrane potential by spectrophotometric analysis
[13] = species: Rattus norvegicus; experiment: Induction of mitochondrial dysfunction in rat liver mitochondria assessed as decrease in membrane potential at 100 uM by spectrophotometric analysis in presence of 1 uM MPT inhibitor cyclosporin A; procedure, shortened: as §3
[14] = species: Rattus norvegicus; experiment: Induction of mitochondrial dysfunction in rat liver mitochondria assessed as increase in colloid-osmotic swelling at 10 uM by spectrophotometric analysis in presence of 50 uM Ca2+ and cyclosporin A
Procedure, shortened: (§4)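 Swelling read as the 540 nm absorbance decrease in succinate-energized rat liver mitochondria (1 mg protein/mL, 20 °C, pH 7.4 sucrose/HEPES medium) with 50 μM Ca2+. Added agents where indicated: 1 μM CsA, 5 μM bongkrekic acid, 1 mM ADP, 2 μM ruthenium red, 10 μM NEM, 1 mM DTE. At least five repeats.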

[15] = species: Rattus norvegicus; experiment: Induction of mitochondrial dysfunction in rat liver mitochondria assessed as increase in colloid-osmotic swelling at 10 uM by spectrophotometric analysis in presence of 50 uM Ca2+ and AdNT; procedure, shortened: as §4
[16] = species: Rattus norvegicus; experiment: Induction of mitochondrial dysfunction in rat liver mitochondria assessed as increase in colloid-osmotic swelling at 10 uM by spectrophotometric analysis in presence of 50 uM Ca2+ and Ca2+ transport inhibitor […] red; procedure, shortened: as §4
[17] = species: Rattus norvegicus; experiment: Induction of mitochondrial dysfunction in rat liver mitochondria assessed as increase in colloid-osmotic swelling at 10 uM by spectrophotometric analysis in presence of 50 uM Ca2+ and ADP; procedure, shortened: as §4
[18] = species: Rattus norvegicus; experiment: Induction of mitochondrial dysfunction in rat liver mitochondria assessed as increase in colloid-osmotic swelling at 10 uM by spectrophotometric analysis in presence of 50 uM Ca2+ and dithiothreitol; procedure, shortened: as §4
[19] = species: Rattus norvegicus; experiment: Induction of mitochondrial dysfunction in rat liver mitochondria assessed as increase in colloid-osmotic swelling at 10 uM by spectrophotometric analysis in presence of 50 uM Ca2+ and N-ethylmaleimide; procedure, shortened: as §4
[20] = species: Rattus norvegicus; experiment: Induction of mitochondrial dysfunction in rat liver mitochondria assessed as decrease in mitochondrial redox level at 10 uM after 15 mins by absorption spectrophotometric analysis; parameters: scale not given: the % may be the effect or the level left
Procedure, shortened: (§5)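 Mitochondrial protein thiol oxidation assayed per Santos et al. after 15 min incubation of rat liver mitochondria (1 mg protein/mL, 20 °C, succinate/rotenone standard medium). Results as % reduced thiols, mean ± SD, four independent experiments.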

[21] = species: Rattus norvegicus; experiment: Induction of mitochondrial dysfunction in rat liver mitochondria assessed as decrease in mitochondrial redox level at 10 uM after 15 mins by absorption spectrophotometric analysis in presence of 50 uM Ca2+; parameters: scale not given: the % may be the effect or the level left; procedure, shortened: as §5
[22] = species: Rattus norvegicus; experiment: Induction of mitochondrial dysfunction in Ca2+-stimulated rat liver mitochondria assessed as decrease in mitochondrial redox level at 10 uM after 15 mins by absorption spectrophotometric analysis in presence of cyclosporin A; procedure, shortened: as §5
[23] = species: Rattus norvegicus; experiment: Induction of mitochondrial dysfunction in Ca2+-stimulated rat liver mitochondria assessed as decrease in mitochondrial redox level at 10 uM after 15 mins by absorption spectrophotometric analysis in presence of bongkrekic acid; procedure, shortened: as §5
[24] = species: Rattus norvegicus; experiment: Induction of mitochondrial dysfunction in Ca2+-stimulated rat liver mitochondria assessed as decrease in mitochondrial redox level at 10 uM after 15 mins by absorption spectrophotometric analysis in presence of Ca2+ transport inhibitor […] red; procedure, shortened: as §5
[25] = species: Rattus norvegicus; experiment: Induction of mitochondrial dysfunction in Ca2+-stimulated rat liver mitochondria assessed as decrease in mitochondrial redox level at 10 uM after 15 mins by absorption spectrophotometric analysis in presence of ADP; procedure, shortened: as §5
[26] = species: Rattus norvegicus; experiment: Induction of mitochondrial dysfunction in Ca2+-stimulated rat liver mitochondria assessed as decrease in SH mitochondrial redox level at 10 uM after 15 mins by absorption spectrophotometric analysis in presence of dithiothreitol; procedure, shortened: as §5

C/C(=C/CC[C@H](C)[C@@H]1CC[C@]2(C)C3=CC[C@H]4C(C)(C)[C@H](O)CC[C@]4(C)[C@H]3CC[C@@]12C)C(=O)O
Activity [1]: Active | Activity [2]: Active | Activity [3]: Active | Activity [4]: Active | Activity [5]: Active | inhibition [6]: Active | Activity [7]: inactive | Activity [8]: tde | Activity [9]: tde | Activity [10]: tde | Activity [11]: Active | Activity [12]: Dose-dependent effect | Activity [13]: Active | Activity [14]: inactive | Activity [15]: inactive | Activity [16]: inactive | Activity [17]: inactive | Activity [18]: inactive | Activity [19]: inactive | Activity [20]: 20% | Activity [21]: 50% | Activity [22]: inactive | Activity [23]: Active | Activity [24]: inactive | Activity [25]: Active | Activity [26]: inactive
